Experimental data reported in ChEMBL document CHEMBL4765325, “Discovery of dihydropyrrolidones as novel inhibitors against influenza A virus” (Eur J Med Chem, 2020).
pIC50: −log10 of the molar value.

Key:
Influenza A virus = assay: Antiviral activity against Influenza A virus (A/Puerto Rico/8/34(H1N1)) harboring NA H274Y mutant infected in dog MDCK cells assessed as reduction in virus-induced cytopathogenicity incubated for 48 hrs by microscopic analysis; type: functional, organism-based, A/Puerto Rico/8/1934(H1N1)
Procedure, shortened: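 MDCK cells were infected with each IAV strain at 100TCID₅₀ for 1 h, then washed twice with PBS. They were cultured 48 h in DMEM with two-fold serial compound dilutions and 1 mg/ml TPCK. Antiviral activity was read by an MTT-based method, giving IC₅₀ from triplicate wells as mean SD.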

[1] = Selectivity index, ratio of CC50 for dog MDCK cells to IC50 for antiviral activity against Influenza A virus (A/Puerto Rico/8/34(H1N1)) harboring NA H274Y mutant; type: toxicity; settings: read-out: Ratio CC50/IC50
Procedure, shortened: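 SI = CC50/IC50, both from MTT read-outs in MDCK cells in triplicate. Cytotoxicity: 2 × 10⁴ cells/well, overnight at 37 °C with 5% CO2, then compound at 1.56–400 µM for 48 h, MTT 4 h, DMSO, A570. Antiviral: cells infected 1 h, washed, then cultured 48 h in DMEM with TPCK and two-fold serial compound dilutions.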

CCOC(=O)C1=C(Nc2ccc(C(F)(F)F)cc2)C(=O)N(c2ccc(C(F)(F)F)cc2)C1c1ccccc1 (configuration not stated)
pIC50 (Influenza A virus): 5.19
selectivity ratio [1]: > 61.6
